Laboratory results as given in PubChem BioAssay AID602309 (Southern Research Specialized Biocontainment Screening …, 2012).
Activity calls are given as the source filed them.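 How the source made its calls: active means inhibition of 30% or more at any tested concentration; inactive means the rest.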

Each molecule was assayed against M17 leucyl aminopeptidase (Plasmodium falciparum 3D7) (assay: Inhibition of P. falciparum M17 aminopeptidase – biochemical, QFRET, set 3, dose response (AID 602309)). Details: purified rPfM17LAP, H-Leu-NHMec fluorogenic cleavage.
Procedure, shortened: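 Material: recombinant P. falciparum M17 leucyl aminopeptidase. Quantity: rPFM17LAP enzyme at 5 µg/mL final. Signal: fluorescence of released NHMec, excitation 370 nm, emission 460 nm. Incubation: 90 min reaction, room temperature. Evaluation: IC50 from % inhibition dose-response fit. Benchmarks: full reaction wells versus no-enzyme background wells.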

Row | Structure (SMILES) | IC50
1 | CCCCOc1cccc(CC(=O)NO)c1 | 2260 nM
2 | O=C(NO)c1ccc2ccccc2c1 | 46300 nM
3 | CCCCOc1ccc(C(C)C(=O)NO)cc1 (stereo not drawn) | 2160 nM

Now from value to molecule:

Row | IC50 | Structure (SMILES)
4 | 1390 nM | CCCOc1ccc(CC(=O)NO)cc1
5 | 2270 nM | CCC(C)Oc1ccc(CC(=O)NO)cc1 (stereo not drawn)

Same assay, conditions: purified rPfM17LAP, H-Leu-NHMec fluorogenic cleavage; at 100 µM (top of the series)

Row | Structure (SMILES) | inhibition
6 | CCCCOc1ccc(C(C)(C)C(=O)O)cc1 | inactive
7 | CN(C)CCOc1ccc(CC(=O)O)cc1 | inactive
8 | CCCCOc1ccc(CN(O)C(=O)c2ccccc2)cc1 | inactive
9 | CCCOc1ccc(CC(=O)O)cc1 | inactive
10 | CCCCOc1ccc(C(C)(C)C(=O)NO)cc1 | inactive

Results, then the molecule that gave them:

Row | inhibition | Structure (SMILES)
11 | inactive | CCCCOc1ccc(CN(O)C(C)=O)cc1
12 | inactive | CCCCOc1ccc(C(C)C(=O)OC)cc1 (stereo not drawn)
13 | inactive | CCCCOc1cccc(CC(=O)OC)c1
